pEC50: −log10 of the molar value.
Experiments:
[1] = biological target: T1, Adenosine receptor A1 (Rattus norvegicus) (UniProt P25099); test: Enhancing activity at 10 uM PD 81,723 (100%) at Adenosine A1 receptor in rat brain cortex membranes; type: cell membranes
T1 sequence (whole entry): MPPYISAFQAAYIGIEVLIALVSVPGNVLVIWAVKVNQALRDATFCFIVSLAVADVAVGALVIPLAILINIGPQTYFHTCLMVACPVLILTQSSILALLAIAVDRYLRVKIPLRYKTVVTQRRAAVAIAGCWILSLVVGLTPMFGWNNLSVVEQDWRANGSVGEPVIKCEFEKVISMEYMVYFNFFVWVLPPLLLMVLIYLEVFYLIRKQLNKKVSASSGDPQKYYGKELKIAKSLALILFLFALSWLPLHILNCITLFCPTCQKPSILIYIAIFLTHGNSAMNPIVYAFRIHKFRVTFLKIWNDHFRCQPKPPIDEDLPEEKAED
How it was run: (§1)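 Rat brain cortex membranes (ADA-treated, 2 U/mL at 37 °C) preincubated 2.5 h with 0.5 nM [3H]CCPA. Dissociation then started with 100 μM CPA, with or without 10 μM test compound. Bound [3H]CCPA measured after 1 h.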

[2] = biological target: T1, Adenosine receptor A1 (Rattus norvegicus); test: Antagonistic activity expressed as percent displacement of 0.4 nM of [3H]DPCPX from adenosine A1 receptors in rat brain cortex membranes at 10 uM; type: functional, cell membranes; settings: Membrane
How it was run: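 Rat brain cortex membranes (ADA-treated, 2 U/mL at 37 °C before storage; 30 μg/mL) incubated 1 h at 25 °C in 50 mM Tris/HCl pH 7.4 with 0.4 nM [3H]DPCPX and 10 μM compound. Nonspecific binding defined by 10 μM CPA. Result is percent displacement of radioligand; n = 3–5.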

Adenosine receptor A1 = biological target: T2, Adenosine receptor A1 (Rattus norvegicus, UniProt P25099); test: Enhanced 0.5 nM [3H]CCPA dissociation from adenosine A1 receptor of rat brain cortex membranes compared to 100 uM CPA
T2 sequence (P25099 whole entry): T1 sequence (whole entry)
How it was run: as §1, with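 “h. Percent decrease in dissociation scaled between control (0%) and 10 μM PD 81,723 as reference (100%); n = 3.” for “h.”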

Row | Compound | Enhancement [1] | Antagonism [2] | pEC50 (Adenosine receptor A1)
1 | Nc1sc2c(c1C(=O)c1ccc(C(F)(F)F)cc1)CCCC2 | 131% | 56.7% | 5.33
2 | COC(=O)c1ccc(C(=O)c2c(N)sc3c2CCCC3)cc1 | 43.9% | 28.9% | –
3 | Nc1sc2c(c1C(=O)c1ccccc1)CCN(Cc1ccccc1)C2 | 52.8% | 67.1% | –
4 | Nc1sc2c(c1C(=O)c1ccccc1)CCN(Cc1cccc(Cl)c1)C2 | 106% | 80.1% | 4.82
5 | CCc1c(C)sc(N)c1C(=O)c1ccccc1 | 31.4% | 12.6% | –
6 | Cc1sc(N)c(C(=O)c2cccc(Cl)c2)c1C | 80.3% | 18.7% | –
7 | Nc1sc2c(c1C(=O)c1ccc([N+](=O)[O-])cc1)CCCC2 | 33.9% | 19.5% | –
8 | Nc1sc2c(c1C(=O)c1ccccc1)CCN(Cc1ccc(Cl)cc1)C2 | 69% | 52.2% | –
9 | Nc1sc2c(c1C(=O)c1ccccc1)CCN(C(=O)c1ccccc1)C2 | 13.8% | 71.8% | –
10 | Nc1sc2c(c1C(=O)c1ccccc1)CCN(Cc1ccc(Cl)c(Cl)c1)C2 | 57% | 4% | –
11 | CCc1c(C)sc(N)c1C(=O)c1ccc(Cl)cc1 | 97.2% | 19.8% | –
12 | Cc1sc(N)c(C(=O)c2ccc(Cl)cc2)c1C | 93.5% | 41% | –
13 | CCc1c(C)sc(N)c1C(=O)c1cccc(Cl)c1 | 29.9% | 22.3% | –
14 | Nc1sc2c(c1C(=O)c1ccc(Cl)cc1)CCN(Cc1ccc(Cl)c(Cl)c1)C2 | 106% | 45.7% | 4.49
15 | Nc1sc2c(c1C(=O)c1ccc(Cl)cc1)CCN(Cc1ccccc1)C2 | 132% | 60.9% | 4.95
16 | Cc1sc(N)c(C(=O)c2cccc(C(F)(F)F)c2)c1C | 100% | 39.5% | 4.83
17 | CCc1c(C)sc(N)c1C(=O)c1cccc(C(F)(F)F)c1 | 112% | 5.4% | –
18 | Nc1sc2c(c1C(=O)c1ccc(Cl)c(Cl)c1)CCN(Cc1ccccc1)C2 | 174% | 51% | 5.04
19 | Cc1sc(N)c(C(=O)c2ccccc2)c1C | 8% | 13.9% | –

Continued, values first:

Row | Enhancement [1] | Antagonism [2] | pEC50 (Adenosine receptor A1) | Compound
20 | 72.5% | 35.1% | – | Nc1sc2c(c1C(=O)c1ccccc1Cl)CCCC2
21 | 113% | 65.8% | – | Nc1sc2c(c1C(=O)c1cccc(I)c1)CCCC2
22 | 151% | 34.7% | 5.21 | Nc1sc2c(c1C(=O)c1ccc(Cl)c(Cl)c1)CCCC2
23 | 155% | 64.4% | 5.35 | Nc1sc2c(c1C(=O)c1ccc(I)cc1)CCCC2
24 | 28.6% | – | – | Nc1sc2c(c1C(=O)c1ccc(C(=O)O)cc1)CCCC2
25 | 137% | 30.3% | 4.46 | Cc1ccc(C(=O)c2c(N)sc3c2CCCC3)cc1
26 | 128% | 41.6% | 4.79 | Nc1sc2c(c1C(=O)c1ccc(Br)cc1)CCCC2
27 | 122% | 32.2% | 5.22 | Nc1sc2c(c1C(=O)c1cccc(C(F)(F)F)c1)CCCC2
28 | 123% | 39.9% | 5.17 | Nc1sc2c(c1C(=O)c1ccc(Cl)cc1)CCCC2 [T-62]
29 | 47.2% | 34.7% | – | Nc1sc2c(c1C(=O)c1ccccc1)CCCC2
30 | 92.7% | 50.6% | 4.98 | Nc1sc2c(c1C(=O)c1cccc(Cl)c1)CCCC2

From ChEMBL document CHEMBL1132378, “Allosteric modulation of the adenosine A(1) receptor. Synthesis and biological evaluation of novel 2-amino-3-benzoylthiophenes as allosteric enhancers of agonist binding” (J Med Chem, 1999)
